Our source for the IC50 and Activity values is ChEMBL document CHEMBL3774372, “Design, physico-chemical properties and biological evaluation of some new N-[(phenoxy)alkyl]- and N-{2-[2-(phenoxy)ethoxy]ethyl}aminoalkanols as anticonvulsant agents” (Bioorg Med Chem, 2016).

The target of data set [1] is Muscarinic acetylcholine receptor M5 (Homo sapiens, UniProt P08912). Kind of data set: Displacement of [3H]4-DAMP from human recombinant muscarinic M5 receptor expressed in CHO cells. In kind it is cell-based.
For data set [2], the system named is Rattus norvegicus. Kind of data set: Neurotoxicity in rat at 30 mg/kg, ip after […] by rotarod test. The note with it: in vivo. In kind it is toxicity, organism-based. For orientation: In the rotarod test animals must keep their balance on a rotating rod.
Data set [3] deals with Rattus norvegicus. Kind of data set: Neurotoxicity in rat at 30 mg/kg, ip after 0.5 hrs by rotarod test. The data set is classed as toxicity, organism-based. Conditions: in vivo.
Data set [4] relates to Rattus norvegicus. Kind of data set: Neurotoxicity in rat at 30 mg/kg, ip after 1 hr by rotarod test. The data set is classed as toxicity, organism-based. Conditions: in vivo.
In data set [5] the test system is Rattus norvegicus. Kind of data set: Neurotoxicity in rat at 30 mg/kg, ip after 2 hrs by rotarod test. In kind it is toxicity, organism-based. Conditions: in vivo.
The subject of data set [6] is Rattus norvegicus. Kind of data set: Neurotoxicity in rat at 30 mg/kg, ip after 4 hrs by rotarod test. The data set is classed as toxicity, organism-based. Conditions: in vivo.
Data set [7] deals with Rattus norvegicus. Kind of data set: Neurotoxicity in rat at 30 mg/kg, po after […] by rotarod test. Conditions: in vivo. The data set is classed as toxicity, organism-based.
Data set [8] deals with Rattus norvegicus. Kind of data set: Neurotoxicity in rat at 30 mg/kg, po after 0.5 hrs by rotarod test. Conditions: in vivo. The data set is classed as toxicity, organism-based.
Data set [9] relates to Rattus norvegicus. Kind of data set: Neurotoxicity in rat at 30 mg/kg, po after 1 hr by rotarod test. The note with it: in vivo. In kind it is toxicity, organism-based.
Data set [10] concerns Rattus norvegicus. Kind of data set: Neurotoxicity in rat at 30 mg/kg, po after 2 hrs by rotarod test. The note with it: in vivo. In kind it is toxicity, organism-based.
The test system of data set [11] is Rattus norvegicus. Kind of data set: Neurotoxicity in rat at 30 mg/kg, po after 4 hrs by rotarod test. In kind it is toxicity, organism-based. The note with it: in vivo.
Data set [12] relates to Mus musculus. Kind of data set: Neurotoxicity in mouse at 30 mg/kg, ip after 2 hrs by rotarod test. In kind it is toxicity, organism-based. The note with it: in vivo.
Data set [13] has as its system Mus musculus. Kind of data set: Neurotoxicity in mouse at 30 mg/kg, ip after 0.5 hrs by rotarod test. The note with it: in vivo. The data set is classed as toxicity, organism-based. The gist of the method:
(§1)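 Mice were dosed ip with compound suspended in 0.5% methylcellulose. Rotarod: a 1 in. knurled rod turning at 6 rpm. Neurotoxicity was scored as failure to stay on the rod for at least 1 min in each of three trials. Results are given as the number of animals affected out of the number tested.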

Data set [14] deals with Mus musculus. Kind of data set: Neurotoxicity in mouse at 30 mg/kg, ip after 4 hrs by rotarod test. The data set is classed as toxicity, organism-based. The note with it: in vivo. The gist of the method: as §1
For data set [15], the system named is Mus musculus. Kind of data set: Neurotoxicity in mouse at 100 mg/kg, ip after 0.5 hrs by rotarod test. In kind it is toxicity, organism-based. Conditions: in vivo. The gist of the method:
as §1

In data set [16] the test system is Mus musculus. Kind of data set: Neurotoxicity in mouse at 300 mg/kg, ip after 0.5 hrs by rotarod test. In kind it is toxicity, organism-based. The note with it: in vivo. The gist of the method: as §1

Sequence of Muscarinic acetylcholine receptor M5 (P08912 whole entry): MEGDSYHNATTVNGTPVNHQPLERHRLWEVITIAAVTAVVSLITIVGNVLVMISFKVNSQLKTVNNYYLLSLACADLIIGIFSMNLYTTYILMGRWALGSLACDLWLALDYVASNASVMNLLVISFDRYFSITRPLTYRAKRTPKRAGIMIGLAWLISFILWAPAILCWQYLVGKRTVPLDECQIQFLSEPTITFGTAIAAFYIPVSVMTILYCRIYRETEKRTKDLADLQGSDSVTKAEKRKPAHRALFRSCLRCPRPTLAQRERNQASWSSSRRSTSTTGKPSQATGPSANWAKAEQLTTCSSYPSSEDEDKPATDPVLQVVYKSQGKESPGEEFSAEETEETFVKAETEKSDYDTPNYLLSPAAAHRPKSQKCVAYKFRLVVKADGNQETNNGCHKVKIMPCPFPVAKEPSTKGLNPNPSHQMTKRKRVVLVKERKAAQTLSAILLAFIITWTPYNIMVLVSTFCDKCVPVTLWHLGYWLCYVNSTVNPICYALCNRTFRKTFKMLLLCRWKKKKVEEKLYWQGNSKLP

As usually defined, the IC50 is the concentration that inhibits the measured activity by half. In the case of `C[N+]1(C)CCC(OC(=O)C(c2ccccc2)c2ccccc2)CC1` [4-DAMP], the IC50 in [1] is 0.32 nM.
Regarding `Cc1cccc(C)c1OCCOCCN[C@@H](C)CO.Cl`, the Activity result with Rattus norvegicus [2], in the data set on Rattus norvegicus [3], in the data set on Rattus norvegicus [4], in the data set on Rattus norvegicus [5], in the data set with Rattus norvegicus [6] and in the data set with Rattus norvegicus [7] was “Non-toxic” each time. Also, the Activity entry in the data set on Rattus norvegicus [8], in the data set on Rattus norvegicus [9], in the data set with Rattus norvegicus [10], with Rattus norvegicus [11], with Mus musculus [12] and with Mus musculus [13] was “Non-toxic” each time. The Activity entry in the data set with Mus musculus [14] was “Non-toxic”; in the data set with Mus musculus [15] it was “Non-toxic”; with Mus musculus [16] it was “Toxic”.
